Key:
[1] = target: Metabotropic glutamate receptor 5 (Mus musculus, UniProt Q3UVX5); assay: Positive allosteric modulator activity at mGluR5 in mouse BV2 cells assessed as inhibition of nitric oxide production pre-treated 1 hr before lipopolysaccharide stimulation and measured 24 hrs post lipopolysaccharide stimulation by Griess reagent assay; format: cell-based, BV-2
Procedure, shortened: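 BV2 microglia grown in DMEM plus 10% FBS at 37°C, 5% CO2. Pretreated 1 h with compound in 0.02% DMSO (final), then stimulated with LPS 50 ng/ml for 24 h. Read-out is supernatant nitrite by Griess reagent as a proxy for NO. IC50 is the mean of three independent experiments.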

[2] = Cytotoxicity against mouse BV2 cells by CytoTox96 non-radioactive cytotoxicity assay; format: cell-based, BV-2; details: for MNTC: BV2 cells, read-out: MNCC
Procedure, shortened: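 BV2 murine microglia in DMEM with 10% FBS, 37°C, 5% CO2. Compounds in 0.02% DMSO (final) added 1 h before LPS (50 ng/ml), 24 h co-incubation. Viability by CytoTox96 non-radioactive kit. Value is the highest concentration without obvious cytotoxicity.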

[3] = Selectivity index, ratio of MNCC against mouse BV2 cells to IC50 for mGluR5 in mouse BV2 cells; format: functional, BV-2

Chain of Metabotropic glutamate receptor 5 (Q3UVX5 whole entry): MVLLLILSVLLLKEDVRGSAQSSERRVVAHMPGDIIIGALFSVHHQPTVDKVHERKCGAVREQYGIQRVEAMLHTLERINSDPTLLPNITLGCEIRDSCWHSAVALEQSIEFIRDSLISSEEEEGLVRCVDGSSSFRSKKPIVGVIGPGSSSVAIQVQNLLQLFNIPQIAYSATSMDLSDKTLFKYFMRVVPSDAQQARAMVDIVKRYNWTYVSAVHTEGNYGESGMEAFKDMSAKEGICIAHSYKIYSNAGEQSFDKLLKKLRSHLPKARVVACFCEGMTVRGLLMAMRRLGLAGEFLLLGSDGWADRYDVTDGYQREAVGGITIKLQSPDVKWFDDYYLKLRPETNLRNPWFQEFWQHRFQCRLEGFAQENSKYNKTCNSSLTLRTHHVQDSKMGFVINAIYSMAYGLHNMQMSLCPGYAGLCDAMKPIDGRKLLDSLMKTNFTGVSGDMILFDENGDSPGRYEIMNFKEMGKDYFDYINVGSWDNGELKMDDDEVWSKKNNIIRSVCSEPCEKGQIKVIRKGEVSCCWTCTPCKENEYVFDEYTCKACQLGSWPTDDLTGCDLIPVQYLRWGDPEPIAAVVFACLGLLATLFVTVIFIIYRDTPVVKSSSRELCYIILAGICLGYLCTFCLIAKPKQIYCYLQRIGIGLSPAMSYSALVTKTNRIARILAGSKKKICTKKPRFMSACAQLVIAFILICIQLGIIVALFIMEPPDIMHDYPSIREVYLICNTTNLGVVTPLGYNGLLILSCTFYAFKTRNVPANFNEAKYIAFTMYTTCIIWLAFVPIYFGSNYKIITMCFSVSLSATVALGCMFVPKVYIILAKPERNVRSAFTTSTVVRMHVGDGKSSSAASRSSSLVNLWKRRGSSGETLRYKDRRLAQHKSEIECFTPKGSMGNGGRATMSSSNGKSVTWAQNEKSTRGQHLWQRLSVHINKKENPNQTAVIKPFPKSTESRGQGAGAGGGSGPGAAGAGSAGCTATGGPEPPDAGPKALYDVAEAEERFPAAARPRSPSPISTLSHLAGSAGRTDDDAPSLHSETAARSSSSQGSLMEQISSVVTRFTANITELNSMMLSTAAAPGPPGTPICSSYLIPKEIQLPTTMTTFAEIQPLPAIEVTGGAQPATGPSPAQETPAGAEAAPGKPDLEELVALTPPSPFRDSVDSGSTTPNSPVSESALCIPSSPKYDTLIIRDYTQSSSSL

Structure (SMILES) | IC50 ([1]; read-out: IC50) | IC50 ([1]; bv-2) | MNTC [2] | Selectivity Index [3] | MNCC ([2]; bv-2)
O=C(Nc1nc2ccccc2[nH]1)c1ccc([N+](=O)[O-])cc1 | 33 µM | – | 0.3 mM | 9.2 | –
O=C(Nc1nc2ccccc2[nH]1)c1ccccc1F | 36 µM | – | 1 mM | 28 | –
COc1cccc(C(=O)Nc2nc3ccccc3[nH]2)c1 | 120 µM | – | 1 mM | 8.06 | –
COc1ccc(C(=O)Nc2nc3ccccc3[nH]2)cc1 | 100 µM | – | 1 mM | 10.1 | –
O=C(Nc1nc2ccccc2[nH]1)c1ccccc1 | 160 µM | – | 1 mM | 6.17 | –
O=C(Nc1nc2ccccc2[nH]1)c1ccccc1Cl | 110 µM | – | 0.3 mM | 2.67 | –
O=C(Nc1nc2ccccc2[nH]1)c1ccccc1C(F)(F)F | 88 µM | – | 1 mM | 11.3 | –
O=C(Nc1nc2ccccc2[nH]1)c1ccccn1 | – | ND(Insoluble) | – | – | ND(Insoluble)
CN(C(=O)c1cccc(Cl)c1)c1nc2ccccc2[nH]1 | 210 µM | – | 1 mM | 4.85 | –
O=C(Sc1nc2ccccc2[nH]1)c1cccc(Cl)c1 | 160 µM | – | 1 mM | 6.36 | –
O=C(Nc1nc2ccccc2[nH]1)c1ccc(C(F)(F)F)cc1 | 59 µM | – | 1 mM | 16.9 | –
O=C(Nc1nc2ccccc2[nH]1)c1ccncc1 | – | – | 1 mM | – | –
O=C(Nc1nc2ccccc2[nH]1)c1cc(C(F)(F)F)ccc1C(F)(F)F | 34 µM | – | 0.06 mM | 1.74 | –
COc1cc(C(=O)Nc2nc3ccccc3[nH]2)ccc1S(N)(=O)=O | 150 µM | – | 1 mM | 6.59 | –
O=C(Nc1nc2ccccc2[nH]1)C1CCCCC1 | 42 µM | – | 1 mM | 24.1 | –
Fc1cccc(/C=N/N=C/c2cccc(F)c2)c1 | – | – | 0.5 mM | – | –

More lines, main results first:

IC50 ([1]; read-out: IC50) | IC50 ([1]; bv-2) | Structure (SMILES) | MNTC [2] | Selectivity Index [3] | MNCC ([2]; bv-2)
15 µM | – | O=C(Nc1nc2ccccc2[nH]1)c1ccc(F)cc1 | 1 mM | 67.1 | –
29 µM | – | O=C(Nc1nc2ccccc2[nH]1)c1cccc(Cl)c1 | 1 mM | 34.6 | –
20 µM | – | CN(C)c1cccc(C(=O)Nc2nc3ccccc3[nH]2)c1 | 0.3 mM | 14.7 | –
15 µM | – | O=C(Nc1nc2ccccc2[nH]1)C1CCC1 | 0.06 mM | 3.97 | –
29 µM | – | O=C(Nc1nc2ccccc2[nH]1)c1cccc([N+](=O)[O-])c1 | 1 mM | – | –
12 µM | – | O=C(Nc1nc2ccccc2[nH]1)c1cccc(C(F)(F)F)c1 | 0.2 mM | 17.2 | –
12 µM | – | O=C(Nc1nc2ccccc2[nH]1)c1cc(Cl)ccc1Cl | 0.1 mM | 8.33 | –
9.8 µM | – | O=C(Nc1nc2ccccc2[nH]1)c1ccc(Cl)c(Cl)c1 | 0.1 mM | 10.2 | –
6.4 µM | – | O=C(Nc1nc2ccccc2[nH]1)c1cc(Cl)cc(Cl)c1 | 0.8 mM | 125 | –
22 µM | – | O=C(/C=C/c1ccncc1)Nc1nc2ccccc2[nH]1 | 1 mM | 44.8 | –
25 µM | – | O=C(Nc1nc2ccccc2[nH]1)c1ccc(Cl)cc1 | 1 mM | 40.4 | –

— ChEMBL document CHEMBL3399971
